This note sets out measurements from ChEMBL document CHEMBL1142963, “Novel sigma receptor ligands: synthesis and biological profile” (J Med Chem, 2007).

Assay [1] in a line: Displacement of [3H]DTG rom guinea pig brain sigma 2 receptor. More on the design: species or system Cavia porcellus. Background: Displacement assays read how much labelled ligand stays bound in the presence of the test substance.
For assay [2], the target named is Sigma non-opioid intracellular receptor 1 (Cavia porcellus, UniProt Q60492). Kind of assay: Displacement of [3H](+)-pentazocine from guinea pig brain sigma 1 receptor.
The species named for assay [3] is Rattus norvegicus. Description: Increase in TG-2 expression in albino Wistar rat primary 14 DIV astroglial cell at 25 uM after 24 hrs by CLSM analysis. The class given is functional. In short, it runs like this:
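Astrocytes at 14 DIV were treated with 25 µM for 24 h and fixed in 4% paraformaldehyde for 20 min. They were blocked with 1% normal serum for 1 h, then incubated overnight with anti-TG-2 monoclonal (1:500), followed by FITC and TRITC anti-IgG (1:64, 2 h each). Confocal imaging at fixed settings measured cytosolic and nuclear fluorescence intensity versus control after nonspecific subtraction.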

Assay [4] is filed under the species Rattus norvegicus. Description: Activity at sigma 2 receptor in rat astroglial cells. Type of assay: cell-based.
Assay [5] can be described thus: Increase in apoptosis in albino Wistar rat primary 14 DIV astroglial cells at 25 uM after 24 hrs by TUNEL assay relative to control. Type of assay: functional. In short, it runs like this:
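Astrocytes at 14 DIV were treated 24 h at 25 µM. TUNEL labelling with fluorescein-dUTP at free 3′-OH DNA ends; apoptotic cells appear green (FITC), nonapoptotic cells red (PI). Apoptotic cells were counted against all cells in 10 random fields per dish and expressed as a percentage.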

The species named for assay [6] is Rattus norvegicus. Kind of assay: Increase in TG-2 expression in albino Wistar rat primary astroglial cells at 25 uM after 24 hrs. Type of assay: functional. In short, it runs like this: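 Primary Wistar rat astrocytes at 14 DIV were exposed to ligand 25 µM for 24 h. Densitometric percentage of TG-2 versus untreated control; HUVEC extract as positive control. Mean ± SD of four experiments.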

The species entered for assay [7] is Rattus norvegicus. Kind of assay: Decrease of caspase 3 cleavage in albino Wistar rat primary astroglial cells at 25 uM after 24 hrs relative to control. Type of assay: functional. An outline of the steps:
(§1)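 Primary astrocytes from 1–2-day-old Wistar rat brains were grown 14 DIV, then exposed to ligand 25 µM for 24 h. Cells were lysed and sonicated, and 30 µg protein was run on 10% SDS-PAGE. Mean ± SD of four experiments; t test.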

For assay [8], the species on record is Rattus norvegicus. Kind of assay: Increase of caspase 3 cleavage in albino Wistar rat primary astroglial cells at 25 uM after 24 hrs relative to control. Type of assay: functional. An outline of the steps: as §1

pKi: −log10 of the molar value. Activity calls are given as the source filed them. The rule behind the calls is not given here.

Chain of Sigma non-opioid intracellular receptor 1 (Q60492 whole entry): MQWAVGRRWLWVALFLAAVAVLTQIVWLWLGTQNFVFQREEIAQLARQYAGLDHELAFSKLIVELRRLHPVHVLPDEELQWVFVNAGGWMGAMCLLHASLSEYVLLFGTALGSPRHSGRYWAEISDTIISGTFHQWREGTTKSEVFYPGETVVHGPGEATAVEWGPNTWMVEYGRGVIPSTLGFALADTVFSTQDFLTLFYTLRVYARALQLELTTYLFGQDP

Regarding `COC(=O)C1(c2ccc([N+](=O)[O-])cc2)CC1CN1CCC(Cc2ccccc2)CC1` (stereo not given), the pKi (as a rule, −log10 of the Ki, conventionally taken in molar units) in assay [1] is 8.05; in assay [2], 9.17.
For the molecule `COC(=O)C1(c2ccc(OC)cc2)CC1CN1CCC(Cc2ccccc2)CC1` (stereo not given), the pKi in assay [1] was 7.85; in assay [2], 9.00.
On to `COC(=O)C1(c2ccc([N+](=O)[O-])cc2)CC1CN1CCN(c2ccccn2)CC1` (stereo not given), for which the pKi in assay [1] was under 5.00; in assay [2], 6.11.
Turning to `COC(=O)C1(c2ccc(Cl)cc2)CC1CN1CCN(c2ccccn2)CC1` (stereo not given), the negative-log Ki (pKi) in assay [1] was 5.62; in assay [2], 6.15.
Turning to `COC(=O)C1(c2ccc([N+](=O)[O-])cc2)CC1CN1CCN(c2ncccn2)CC1` (stereo not given), the pKi in assay [1] was under 5.00; in assay [2], 6.21.
With `COC(=O)C1(c2ccc(C)cc2)CC1CN1CCN(c2ccccn2)CC1` (stereo not given), the pKi is 5.66 in assay [1] and 6.30 in assay [2].
Consider `COC(=O)C1(c2ccccc2)CC1CN1CCC(Cc2ccccc2)CC1` (stereo not given), for which the results for the pKi in assay [1] and in assay [2] were 7.88 and 8.66, respectively.
On to `COC(=O)C1(c2ccccc2)CC1CN1CCN(c2ccccn2)CC1` (stereo not given), for which the pKi in assay [1] was 5.20; in assay [2] it was 5.88.
The like results for `COC(=O)C1(c2ccc(N)cc2)CC1CN1CCN(c2ccccn2)CC1` (stereo not given) were, in that order, under 5.00 and under 5.00.
The matching figures for `COC(=O)C1(c2ccc(Cl)cc2)CC1CN1CCN(c2ncccn2)CC1` (stereo not given): 5.57 and 6.46.
The matching figures for `COC(=O)C1(c2ccccc2)CC1CN1CCC(O)(c2ccccc2)CC1` (stereo not given): 7.47 and 8.51.
As to `O=C(CCCN1CCC(O)(c2ccc(Cl)cc2)CC1)c1ccc(F)cc1`, the result in the assay filed under Rattus norvegicus [3] was Active. In addition, the Activity entry in the assay filed under Rattus norvegicus [4] (filed as agonist) was “Agonist”.
Regarding `COC(=O)C1(c2ccc(OC)cc2)CC1CN1CCN(c2ccccn2)CC1` (stereo not given), the pKi in assay [1] is under 5.00; in assay [2], 5.90.
Take `COC(=O)C1(c2ccc(C)cc2)CC1CN1CCN(c2ncccn2)CC1` (stereo not given): the negative-log Ki (pKi) in assay [1] was 5.47; in assay [2], 6.45.
In the case of `CC[C@H]1C[C@@H]2C[C@H]3c4[nH]c5ccc(OC)cc5c4CCN(C2)[C@@H]13` [IBOGAINE], the pKi in assay [2] was 6.60.
In the case of `COC(=O)C1(c2ccc([N+](=O)[O-])cc2)CC1CN1CCC(O)(c2ccccc2)CC1` (stereo not given), the negative logarithm of the Ki (pKi) in assay [1] was 7.74; in assay [2] it was 8.72.
Regarding `COC(=O)C1(c2ccc(Cl)cc2)CC1CN1CCC(O)(c2ccccc2)CC1` (stereo not given), the pKi in assay [1] was 7.72; in assay [2], 8.77.
`Cc1ccccc1NC(=N)Nc1ccccc1C` [DITOLYLGUANIDINE] showed a pKi in assay [1] of 7.31.
On to `CN(C)CCN(C)CCc1ccc(Cl)c(Cl)c1`, for which the result in the assay filed under Rattus norvegicus [3] and in the assay filed under Rattus norvegicus [7] was Active. Further, the Ratio in assay [5] is listed as 7%. Moreover, the result in the assay listed under Rattus norvegicus [6] was inactive. The Activity result in the assay filed under Rattus norvegicus [4] (filed as agonist) is “Agonist”.
For `COC(=O)C1(c2ccc(OC)cc2)CC1CN1CCN(c2ncccn2)CC1` (stereo not given), the pKi in assay [1] was under 5.00; in assay [2], 5.69.
As to `COC(=O)C1(c2ccc(OC)cc2)CC1CN1CCC(O)(c2ccccc2)CC1` (stereo not given), the pKi in assay [1] was 7.28; in assay [2], 8.51.
Regarding `COC(=O)C1(c2ccc(C)cc2)CC1CN1CCC(Cc2ccccc2)CC1` (stereo not given), the negative logarithm of the Ki (pKi) in assay [1] is 8.05; in assay [2], 9.01.
Regarding `CC(C)=CCN1CC[C@]2(C)c3cc(O)ccc3C[C@H]1[C@H]2C` [(+)-PENTAZOCINE], the outcome in the assay listed under Rattus norvegicus [4] was inactive. The pKi in assay [1] was 5.81. The result in the assay listed under Rattus norvegicus [7] was Active.
Take `COC(=O)C1(c2ccccc2)CC1CN1CCN(c2ncccn2)CC1` (stereo not given): the figures for the pKi in assay [1] and in assay [2] were under 5.00 and 5.51, respectively.
`COC(=O)C1(c2ccc(Cl)cc2)CC1CN1CCC(Cc2ccccc2)CC1` (stereo not given): the pKi in assay [1] is 7.92; in assay [2], 9.09.
The like results for `COC(=O)C1(c2ccc(N)cc2)CC1CN1CCN(c2ncccn2)CC1` (stereo not given) were, in that order, 5.45 and under 5.00.
As for `CC[C@H]1C[C@H]2C[C@H]3c4[nH]c5ccc(OC)cc5c4CCN(C2)[C@@H]13` [IBOGAINE], the outcome in the assay listed under Rattus norvegicus [3], in the assay filed under Rattus norvegicus [6] and in the assay listed under Rattus norvegicus [8] was Active. For the same molecule, the Ratio in assay [5] was found to be 95%. Also, the Activity entry in the assay filed under Rattus norvegicus [4] (filed as agonist) is “Agonist”. For the same molecule, the pKi in assay [1] was 5.03.
